Source: PubChem
The sample as a whole holds a higher share of hits than the screen did.
CHOP UPR activ – apoptotic UPR (CHOP) activation; actives 0.34% (n = 330,000); AID 449763; CHO-CHOP luciferase reporter, luminescence; percent of tunicamycin response over DMSO baseline; activation, % at 10 µM;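 active = at 10 µM dose, activation of 40% or more, normalized to positive control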;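 also: 100% = tunicamycin at 10 µg/mL and 0% = DMSO alone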
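Dosing – one dose, 10 µM in 0.5% DMSO · System – CHO-CHOP cells, stable luciferase reporter of PERK-eIF2a-CHOP signalling · Input – 500 cells/well · Control set – tunicamycin 10 µg/mL final as positive, DMSO-only wells as negative · Timing – 6 h compound treatment, 37 °C · Measure – % activation vs tunicamycin · Technique – luminescence read with Steady-Glo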
V-ATPase pH – alters yeast V-ATPase proton transport; AID 504577; S. cerevisiae, pHLuorin cytosolic pH fluorescence; response, % at 10 µM; actives 0.37% (n = 350,000); in the data active = response mostly above about 7.3%, no sharp cut-off; inactive = mostly below about 5.4%; also: actives read high
CHOP inhibitor – blocks CHOP induction under ER stress. actives 3.8% (n = 220,000). inhibition, % at 10 µM. CHO-K1 CHOP-promoter luciferase, tunicamycin-induced, 15-18 h;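 active = compounds that reduced the stress-induced luciferase reporter signal by more than about 70% of percent inhibition, limit read from the data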;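 also: 0% = tunicamycin plus vehicle and 100% = wells without tunicamycin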
UPR XBP1 act – activators of adaptive arm of unfolded protein response (XBP1) | AID 463104 | CHO-XBP1 luciferase reporter, IRE1-XBP1 UPR activation, luminescence; percent of tunicamycin response, DMSO as zero | actives 0.33% (n = 330,000) | activation, % at 20 µM;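 active = versus positive control, 20 µM dose yields 30% or more activation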;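 also: 100% = tunicamycin at 10 µg/mL and 0% = DMSO only wells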
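Material – CHO cell line with stable XBP1 luciferase reporter · Buffer or medium – F12 plus 10% FBS · Compound – single point, 20 µM final compound, 1% DMSO · Schedule – 16-18 h cell attachment at 37 °C, then 6 h compound exposure · Signal – Steady-Glo luminescence read · Benchmarks – high control tunicamycin 10 µg/mL final, low control DMSO vehicle only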
TbMetRS inhib – Trypanosoma brucei MetRS inhibition; purified T. brucei MetRS, ATP depletion, Kinase-Glo luminescence; inhibition, % at 11.9 µM; actives 0.4% (n = 360,000); AID 624268;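 active = inhibition above a per-plate cutoff of the control wells' mean inhibition plus 3 SD, cut at about 5.5% in these data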;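 also: 0% = DMSO wells median and 100% = median of wells with control inhibitor compound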
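Dosing: 11.9 µM compound single dose, 0.9% DMSO; Assay system: purified T. brucei MetRS enzyme; Measured by: Kinase-Glo luciferase luminescence reporting remaining unconsumed ATP; Schedule: 15 min plus 2 h at 25 °C.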
Active calls of the source: *; / = no result shown.

SMILES | CHOP UPR activ | V-ATPase pH | CHOP inhibitor | UPR XBP1 act | TbMetRS inhib
Cc1ccc(OCC(=O)N2CCN(C3CCC(c4ccccc4)CC3)CC2)cc1 (centres undefined) | -1 | -1 | 93* | 0 | -2
CCN1C(=O)/C(=C/c2ccc3c(c2)CCN3CCCCl)C(=O)NC1=S | / | 2 | 90* | / | 0
Cc1sc2c(c1C)C(c1cccs1)=NCC(=O)N2CC(=O)NCc1cccs1 | 1 | -1 | 25 | -2 | 0
C[C@H]1CCC[C@@H](O)CCC/C=C/c2cc(O)cc(O)c2C(=O)O1 | 1 | -4 | 44 | -1 | 0
CC1([N+](=O)[O-])COP(=O)(NC2CC2)OC1 (centres undefined) | / | 0 | / | / | 0
CCOC(=O)c1c(N)n(CCCOC(=O)c2ccco2)c2nc3ccccc3nc12 | 2 | 2 | / | -2 | -1
C=CCn1cc(C=C2C(=O)NC(=O)NC2=O)c2ccccc21 | 1 | 2 | / | 0 | -2
Cc1cccc(N2C(=O)NC(=O)/C(=C\C=C\c3ccco3)C2=O)c1 | 10 | 0 | 18 | 3 | 0
O=C(COC(=O)c1cccc(O)c1)Nc1ccc(Cl)cc1C(=O)c1ccccc1 | -1 | 0 | 80* | 2 | -1
N=Cc1c(O)n(-c2ccc(C34CC5CC(CC(C5)C3)C4)cc2)c(=O)[nH]c1=O | 0 | -4 | 81* | 0 | -1
CCOc1ccccc1OCC(=O)Nc1ccc(Cl)cc1C(=O)c1ccccc1 | -1 | -3 | 16 | -3 | -1
Cc1ccccc1[N+](=O)[O-] | 1 | 1 | / | -2 | -1
COc1cc2c(cc1/C=C/[N+](=O)[O-])OCO2 | / | 6 | 93* | / | 0
CC(C)c1ccc(N=Cc2c(O)n(C3CC3)c(=S)[nH]c2=O)cc1 | 6 | 1 | 84* | 1 | 0
Cc1cc(/C=C2\C(=O)NC(=O)N(c3ccc(Cl)cc3)C2=O)c(C)n1-c1sc2c(c1C#N)CCCC2 | 0 | 0 | -22 | 1 | 1
NC(Cn1oc(=O)[nH]c1=O)C(=O)O (centres undefined) | / | / | -1 | / | /
CC(C)=CCc1c(O)cc2c(c1O)C(=O)CC(c1ccc(O)cc1)O2 (centres undefined) | -1 | 0 | 77* | -1 | 0
O=C1CC[C@@]2(O)C3Cc4ccc(O)c5c4C2(CCN3CC2CC2)[C@H]1O5 (some centres undefined) | / | / | -29 | / | /
Cc1ccc2c(C)cccc2c1 | / | -1 | / | / | -1
CCCCn1c(O)c(C(=O)/C=C/c2ccc3c(c2)OCO3)c(=O)[nH]c1=O | 2 | 4 | 29 | -2 | 0
CN(C)c1nc(OCCNC(=O)COc2ccc(Cl)cc2Cl)nc(N2CCCCC2)n1 | 2 | 2 | 94* | 0 | -1
CN(C)P(=O)(N(C)C)N1CC1 | / | 2 | / | / | 0
O=C(COc1ccc(Br)cc1)N1CCN(Cc2c[nH]c3ccccc23)CC1 | 23 | -2 | -177 | 12 | 2
Cc1cc(OC(=O)c2ccco2)c2c3c(c(=O)oc2c1)CCCC3 | 3 | -4 | 76* | -2 | 0
C=C(C=O)C[C@@H]1C[C@H](O)C2OC3C[C@]4(C)OC5/C=C\CC6OC7C(CC=CCC6OC5CCCC4OC3CC2O1)OC1CC2OC3CC(=O)OC3C[C@@H](C)C[C@@]2(C)OC1C[C@@H]7C (some centres undefined) | -9 | / | 107* | -9 | /
SMILES | CHOP UPR activ | V-ATPase pH | CHOP inhibitor | UPR XBP1 act | TbMetRS inhib
CC(C)CCn1c(N)c(C(=O)NCc2cccs2)c2nc3ccccc3nc21 | 1 | -2 | 96* | 3 | 0
CCn1nc(-c2ccccc2)nc2c(=O)n(C)c(=O)nc1-2 | -7 | 15 | 108* | -10 | 27*
CC(C)CNC(=O)c1c(N)n(Cc2ccc3c(c2)OCO3)c2nc3ccccc3nc12 | 3 | -4 | 85* | 5 | 3
CCCNC(=O)N1[C@H]2CC[C@@H]1C(C(=O)OC)=C(c1ccc(OC(F)(F)F)cc1)C2 | -2 | -6 | / | -4 | 0
O=C(Cc1ccc(Cl)c(Cl)c1)N1CCCCC1CN1CCCC1 (centres undefined) | / | / | 5 | / | /
CC(C)CCNC(=O)c1c(N)n(Cc2ccc3c(c2)OCO3)c2nc3ccccc3nc12 | 1 | -4 | 36 | 5 | 1
CCCCCn1c(NC(=O)c2ccco2)c(C(=O)OCC)c2nc3ccccc3nc21 | 4 | 11* | -70 | 26 | 2
CC1CCC(C(C)C)C(OC(=O)Cn2c(COc3ccccc3)[n+](C)c3ccccc32)C1 (centres undefined) | 2 | -3 | 92* | 23 | -1
CCCCn1c(O)c(C(C)=Nc2ccc(OCC)cc2)c(=O)[nH]c1=O | 0 | -4 | 95* | 3 | 0
CCOc1cc(CNCCc2c[nH]c3ccccc23)cc(Cl)c1OC | -3 | 0 | 89* | -2 | -1
CCCCCCCCn1sccc1=O | -6 | 37* | / | -7 | -1
CCCCCCCCc1ccc(O)cc1 | 4 | 27* | / | 4 | -1
CCCNC(=O)N1[C@H]2CC[C@@H]1C(C(=O)OC)=C(c1ccc(C(C)=O)cc1)C2 | 3 | 1 | / | -2 | 0
CC1Oc2cc3c(-c4c(O)cc(O)c5c(O)c6c(cc45)OC(C)C(C)C6=O)c(O)cc(O)c3c(O)c2C(=O)C1C (centres undefined) | 7 | 1 | 102* | 18 | 3
C[C@@H]1O[C@H](C[N+](C)(C)C)CS1 | / | / | -9 | / | /
CCCCn1c(=O)c(C(=O)Nc2ccccc2S(N)(=O)=O)c(O)c2ccccc21 | 1 | 1 | 77* | 4 | -1
O=C1NC(=O)N(Cc2ccc(F)cc2)C(=O)/C1=C\c1ccoc1 | 0 | 2 | -52 | 2 | -1
C[C@H]1CCC/C=C/C2C[C@H](O)CC2[C@H](O)/C=C/C(=O)O1 (some centres undefined) | 107* | -2 | / | 14 | -1
COc1ccc(/C=N\N=C(N)N)cc1 | 0 | 1 | 1 | 0 | 0
Cc1ccc(N2C(=O)NC(=O)/C(=C\c3ccoc3)C2=O)cc1 | -1 | 5.9* | -28 | -3 | -1
O=C(Oc1c(Cl)cc(Cl)c2ccccc12)N1CCCCC1 | 0 | -6 | 77* | -1 | -1
CC1(C(=O)O)C2CCC(O2)C1(C)C(=O)O (centres undefined) | / | / | -4 | / | /
CN(C)CCN=Cc1c(O)n(CCC2=CCCCC2)c(=O)[nH]c1=O | 0 | 2 | -2 | -2 | -1
CCN(CC)P(=O)(c1nccn1C)N(CC)CC | 1 | 1 | -15 | 3 | 0
C[C@@H]1CN([C@H](C)CO)C(=O)c2c(c3ccccc3n2C)-c2ccccc2CO[C@H]1CN(C)Cc1ccc2c(c1)OCCN2C | / | 0 | / | / | 0
CCOP(=O)(OCC)C(NC(=O)CC(C)C)C(Cl)(Cl)Cl (centres undefined) | -2 | 1 | 71* | -1 | -1
COC(=O)C1=C(c2ccc(F)cc2OCc2ccccc2)C[C@@H]2CC[C@H]1N2C(=O)NCc1ccc(C)cc1 | 2 | 0 | / | 0 | 0
O=C1C(=O)c2ccccc2-c2ccccc21 | -5 | -2 | 107* | -12 | 38*
